From PubChem BioAssay
INS-1E_rescue: rescue of cytokine-induced death in INS-1E beta cells; INS-1E cytokine-induced death, ATP luminescence, 48 h; normalised: neutral wells 0, positive control 100; protection from cytokine-induced ATP loss, % at 10 µM; 0.1% of 20,000 active; AID 488910;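 active = mean replicate protection from cytokine-induced ATP loss at least 50% and at least 75% of replicates each reaching 50%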
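Assay system: INS-1E rat cells / Quantity: 8000 cells per well / Medium: RPMI without phenol red, 5% FBS / Probe or stimulus: three-cytokine cocktail (IFN-γ, TNF-α, IL-1β) / Dosing: one compound concentration, pin transfer / Timing: 48 h co-treatment, 10 min post-lysis read / Technique: CellTiter-Glo luminescence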
A1_apoptosis_2: A1 inhibition read as caspase activation; MEF A1-2A-BIM cells, caspase-Glo luminescence, 3 h; percent of clofoctol response, DMSO zero; caspase activation, % (no concentration beside the values); 24,000 tested, under 10 active; AID 2465; in the data active = caspase activation above about 5.9%
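Material: mouse embryonic fibroblasts co-expressing A1 and BIM (A1-2A-BIM), primed for A1 dependence / Quantity: 2500 cells/well / Buffer or medium: RPMI-1640 growth medium with 10% FBS / Doses: 50 nL compound per well, pinned / Schedule: 3 h compound exposure at 37 °C / Signal: Caspase-Glo luminescence (DEVD substrate) / Measure: Caspase-3/7 activation, seen as rise in luminescence signal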
T_cruzi_intra: inhibitors of intracellular Trypanosoma cruzi | intracellular Trypanosoma cruzi in host cells, plate reader | activity score (inhibition), % at 5.01 µM | 4.9% of 22,000 active | AID 651903; in the data active = activity score above about 55%;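 note: parasites and compound incubated about four days before reading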
A number is an active result; – = inactive; · = no result given. Only a selection was taken, and hits are over-represented in it overall.

SMILES INS-1E_rescue A1_apoptosis_2 T_cruzi_intra
C[C@H](CO)N1C[C@H](C)[C@@H](CN(C)CC2CC2)OCCCC[C@H](C)Oc2ccc(NC(=O)Nc3cccc4ccccc34)cc2C1=O · – ·
C[C@H]1CN([C@@H](C)CO)C(=O)Cc2cc(NC(=O)Cc3cn(C)c4ccccc34)ccc2O[C@H]1CN(C)Cc1ccc(-c2ccccc2)cc1 – – –
C[C@H](CO)N1C[C@H](C)[C@H](CN(C)C(=O)Nc2ccc3c(c2)OCO3)Oc2ncc(C#Cc3ccc(F)cc3)cc2C1=O – – –
C[C@H](CO)N1C[C@H](C)[C@@H](CN(C)S(=O)(=O)c2cn(C)cn2)Oc2ccc(N(C)C)cc2C1=O · – ·
O=C(N/N=C/c1cc(Br)cs1)c1ccccc1O – – –
C[C@@H]1CN([C@@H](C)CO)C(=O)c2cc(NS(=O)(=O)c3cccs3)ccc2O[C@H]1CN(C)Cc1ccc(C(=O)Nc2ccccc2N)cc1 – – –
C[C@@H]1CN([C@H](C)CO)C(=O)c2cccc(NC(=O)c3nc4ccccc4s3)c2O[C@@H]1CN(C)S(=O)(=O)c1ccc(Cl)cc1 – – –
C[C@@H]1CN([C@@H](C)CO)C(=O)Cc2cc(NC(=O)C3CC3)ccc2O[C@H]1CN(C)Cc1ccc(-c2ccccc2)cc1 · – ·
C[C@@H]1CN([C@@H](C)CO)C(=O)Cc2cc(NC(=O)Cc3ccccc3)ccc2O[C@@H]1CN(C)Cc1ccc(Cl)c(Cl)c1 – – 66
C[C@@H]1CN([C@@H](C)CO)C(=O)Cc2cc(NS(=O)(=O)c3ccc(Cl)cc3)ccc2O[C@@H]1CN(C)Cc1ccc(C(=O)Nc2ccccc2N)cc1 · – ·
O=C1CSC2=NC3(CO)Oc4ccccc4[C@H]([C@H]3CO)N12 · – ·
C[C@H](CO)N1C[C@H](C)[C@@H](CN(C)Cc2ccccc2)Oc2c(NS(C)(=O)=O)cccc2C1=O – – 59
C[C@H]1CCCCO[C@H](CN(C)C(=O)NC2CCCCC2)[C@@H](C)CN([C@@H](C)CO)C(=O)c2cc(NC(=O)Nc3ccc(F)cc3)ccc2O1 · – ·
C[C@@H]1CN([C@@H](C)CO)C(=O)Cc2cc(NC(=O)Nc3ccc(C(F)(F)F)cc3)ccc2O[C@H]1CN(C)Cc1ccc(C(F)(F)F)cc1 · – ·
C[C@@H]1CN([C@@H](C)CO)C(=O)c2cc(NC(=O)C3CC3)ccc2O[C@H]1CN(C)S(=O)(=O)c1ccc(F)cc1 · – –
C[C@@H]1CN([C@H](C)CO)C(=O)Cc2cc(NC(=O)Nc3cccc4ccccc34)ccc2O[C@@H]1CN(C)C(=O)Nc1ccc(C(F)(F)F)cc1 – · –
C[C@@H]1CN([C@@H](C)CO)C(=O)c2cc(NC(=O)Nc3ccc(C(F)(F)F)cc3)ccc2O[C@@H]1CN(C)S(=O)(=O)c1ccc(F)cc1 – – 68
C[C@@H]1CN([C@H](C)CO)C(=O)c2cc(NS(=O)(=O)c3cn(C)cn3)ccc2O[C@@H](C)CCCCO[C@@H]1CN(C)Cc1ccccc1 · – ·
C[C@@H]1CN([C@@H](C)CO)C(=O)c2cc(NC(=O)Nc3ccc(C(F)(F)F)cc3)ccc2O[C@H]1CN(C)C(=O)Nc1ccc(C(F)(F)F)cc1 – – 74
C[C@@H]1CN([C@@H](C)CO)C(=O)c2cccc(NC(=O)Nc3ccc(C(F)(F)F)cc3)c2O[C@@H]1CN(C)CC1CCCCC1 – – 78
C[C@@H]1CN([C@@H](C)CO)C(=O)Cc2cc(NS(=O)(=O)c3ccccc3)ccc2O[C@@H]1CN(C)Cc1ccc(Oc2ccccc2)cc1 – – –
C[C@H]1CN([C@@H](C)CO)C(=O)c2cccc(NC(=O)CCCCCC(=O)Nc3ccccc3N)c2O[C@@H]1CN(C)Cc1ccc(-c2ccccc2)cc1 – – 67
C[C@@H]1CN([C@H](C)CO)C(=O)c2cccc(NC(=O)c3ccc(-c4nccs4)cc3)c2O[C@@H]1CN(C)Cc1ccc(-c2ccccc2)cc1 – – –
